Assay [1] has as its target T1, Seed linoleate 13S-lipoxygenase-1 (Glycine max) (UniProt P08170).
T1 sequence (whole entry): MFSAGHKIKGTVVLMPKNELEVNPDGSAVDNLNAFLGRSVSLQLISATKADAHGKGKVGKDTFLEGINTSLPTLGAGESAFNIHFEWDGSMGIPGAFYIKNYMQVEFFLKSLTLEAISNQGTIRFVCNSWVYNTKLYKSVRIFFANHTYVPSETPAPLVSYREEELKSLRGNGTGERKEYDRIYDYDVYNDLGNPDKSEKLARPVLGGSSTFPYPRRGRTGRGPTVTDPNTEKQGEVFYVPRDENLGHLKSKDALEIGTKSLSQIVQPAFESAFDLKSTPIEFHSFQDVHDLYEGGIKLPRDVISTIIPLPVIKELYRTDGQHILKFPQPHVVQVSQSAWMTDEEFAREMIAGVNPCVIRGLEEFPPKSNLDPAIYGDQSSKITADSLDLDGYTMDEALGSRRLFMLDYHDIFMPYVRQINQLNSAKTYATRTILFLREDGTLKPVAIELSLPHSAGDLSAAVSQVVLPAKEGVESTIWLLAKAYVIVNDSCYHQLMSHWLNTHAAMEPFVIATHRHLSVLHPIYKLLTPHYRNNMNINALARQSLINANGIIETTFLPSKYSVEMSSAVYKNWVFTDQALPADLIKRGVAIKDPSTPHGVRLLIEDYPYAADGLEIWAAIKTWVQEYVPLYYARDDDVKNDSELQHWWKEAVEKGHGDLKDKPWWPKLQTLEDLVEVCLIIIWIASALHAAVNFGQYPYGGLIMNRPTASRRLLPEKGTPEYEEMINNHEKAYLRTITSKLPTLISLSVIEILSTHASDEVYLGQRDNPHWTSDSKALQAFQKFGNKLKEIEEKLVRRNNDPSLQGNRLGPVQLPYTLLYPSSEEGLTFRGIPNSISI
Briefly: Inhibition of soybean lipoxygenase at 0.1 mM. In short, it runs like this:
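Soybean lipoxygenase solution (1/9 × 10⁴ w/v in saline) was incubated at room temperature with sodium linoleate (0.1 mM) and compound dissolved in ethanol. UV absorbance-based read-out. At least triplicate.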

The subject of a further assay is Rattus norvegicus. The assay can be described thus: Inhibition of carrageenan-induced Fischer 344 rat paw edema at 0.01 mmol/kg, ip. Format: functional. The following applies: Fischer 344, ip. Put shortly: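 Fischer 344 rats (150-200 g), both sexes, pregnant females excluded; 6-15 per group. Paw edema was induced by intradermal injection of 0.1 mL 2% carrageenin in water into the right hind paw. Compound at 0.01 mmol/kg, suspended in water with a few drops of Tween 80, was given ip at the same time. Rats were euthanized at 3.5 h. Injected minus uninjected paw weight was expressed as % inhibition versus water-treated controls. Mean of two experiments.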

Assay [2] can be described thus: Antioxidant activity assessed as DPPH reducing activity at 0.1 mM after 20 mins. Set-up: scale not given: the % may be the effect or the level left. Format: functional. Put shortly: (§1)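 DPPH in absolute ethanol was mixed with an equal volume of compound in ethanol (0.1 or 0.5 mM); ethanol served as control. Absorbance at 517 nm was read after 20 and 60 min at room temperature. At least triplicate.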
On the technique in general: DPPH is a stable violet radical that fades when it is reduced.

Assay [3] is described as follows: Antioxidant activity assessed as DPPH reducing activity at 0.1 mM after 60 mins. Further details: scale not given: the % may be the effect or the level left. Format: functional. Put shortly:
as §1

Assay [4] in a line: Antioxidant activity assessed as DPPH reducing activity at 0.5 mM after 20 mins. The format is functional. Further details: scale not given: the % may be the effect or the level left. In short, it runs like this: as §1
Assay [5] is described as follows: Antioxidant activity assessed as DPPH reducing activity at 0.5 mM after 60 mins. Set-up: scale not given: the % may be the effect or the level left. Format: functional. In short, it runs like this: as §1
The nature of assay [6]: Antioxidant activity assessed as DMSO hydroxyl radical scavenging activity at 0.1 mM. Format: functional. In short, it runs like this:
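Hydroxyl radicals generated by Fe3+/ascorbic acid; reaction mix contained EDTA 0.1 mM, Fe3+ 167 µM, DMSO 33 mM and ascorbic acid 10 mM in 50 mM phosphate buffer pH 7.4, with test compound at 0.1 mM. Incubated 30 min at 37 °C, then stopped with trichloroacetic acid (17% w/v). Formaldehyde from DMSO oxidation was measured by the Nash method at 425 nm. At least triplicate.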

Calls of active or inactive are those of the source. The rule behind the calls is not given here.

`O=C(O)CCCCC1CCSS1` (stereo not drawn) [LIPOIC ACID, ALPHA]: in assay [1], the inhibition – broadly, the drop in the measured response relative to a control, in per cent – came out at 29.1%. For the same compound, the inhibition in vivo (in general, the change of the read-out against control, counted positive when it falls) at 10 µmol/kg with Rattus norvegicus came out at 29.6%. Also, the Activity in assay [2] worked out at 20.3%; in assay [3], 27.1%; in assay [4], 5.2%; in assay [5] it was 6.8%; in assay [6], 38.6%.

The compound `Nc1ccc(NC(=O)c2c(O)c3ccccc3n(-c3ccccc3)c2=O)cc1` showed an inhibition in assay [1] of 58.9%. Besides, the inhibition in vivo at 10 µmol/kg with Rattus norvegicus amounted to 56.4%. Also, the Activity is 89% in assay [2]; 88.3% in assay [3]; 94.4% in assay [4]; 89.2% in assay [5]; 10% in assay [6].

In the case of `NCCCCCCNC(=O)c1c(O)c2ccccc2n(-c2ccccc2)c1=O`, the inhibition in assay [1] was determined as 17.6%. Further, the inhibition in vivo at 10 µmol/kg in the assay on Rattus norvegicus is 68.8%. The Activity in assay [2] stood at 11.6%; in assay [3] it was 17.5%; in assay [4] it was 19.3%; in assay [5], 28.1%; in assay [6] it was 27.1%.

Take `Cn1c(=O)c(C(=O)Nc2ccccc2N)c(O)c2ccccc21`: in assay [1], the inhibition turned out to be 71.3%. In the assay on Rattus norvegicus, this compound displayed an inhibition in vivo at 10 µmol/kg of 85.3%. The Activity in assay [2] came to 6%; in assay [3] it was 13.5%; in assay [4], 28.8%; in assay [5] it was 41.4%; in assay [6] it was 60.5%.

`CC(Cc1ccc(O)c(O)c1)C(C)Cc1ccc(O)c(O)c1` (stereo unspecified): the Activity in assay [4] is 96.5%; in assay [5], 98%.

For `COC(=O)c1c(O)c2ccccc2n(C)c1=O`, in assay [1], the inhibition came to 72.4%. In the assay with Rattus norvegicus, this compound had an inhibition in vivo at 10 µmol/kg of 58.8%. The Activity in assay [2] is 8.3%; in assay [3], 7.4%; in assay [4] it was 17.5%; in assay [5] it was 18.4%; in assay [6], 45%.

In assay [1], `Cn1c(=O)c(C(=O)NCCCCCCNC(=O)CCCCC2CCSS2)c(O)c2ccccc21` (stereo unspecified) showed an inhibition of 79.1%. The compound further had an inhibition in vivo at 10 µmol/kg in the assay with Rattus norvegicus of 53%. Moreover, the Activity in assay [2] is 9.1%; in assay [3], 13%; in assay [4], 28.4%; in assay [5] it was 38.8%; in assay [6], 28.6%.

For the compound `O=C(CCCCC1CCSS1)NCCNC(=O)c1c(O)c2ccccc2n(-c2ccccc2)c1=O` (stereo unspecified), the outcome in assay [1] and in assay [4] was inactive. This compound yielded an inhibition in vivo at 10 µmol/kg in the assay with Rattus norvegicus of 45.5%. In addition, the Activity was 6.4% in assay [2], 7.8% in assay [3], 14.1% in assay [5] and 0% in assay [6].

For the compound `COc1ccc2c(c1)c(CC(=O)O)c(C)n2C(=O)c1ccc(Cl)cc1` [INDOMETHACIN], the inhibition in vivo at 10 µmol/kg in the assay with Rattus norvegicus stood at 47%.

For `Cn1c(=O)c(C(=O)Nc2ccc(N)cc2)c(O)c2ccccc21`, in assay [1], the inhibition was found to be 50.8%. For the same compound, the inhibition in vivo at 10 µmol/kg in the assay on Rattus norvegicus worked out at 69.5%. The Activity in assay [2] was 90.2%; in assay [3], 88.1%; in assay [4], 85.1%; in assay [5], 83.7%; in assay [6], 20.7%.

In assay [1], `Cn1c(=O)c(C(=O)NCCN)c(O)c2ccccc21` returned an inhibition of 99.5%. For the same compound, in the assay on Rattus norvegicus, the inhibition in vivo at 10 µmol/kg came to 67%. Further, the Activity was 5.6% in assay [2]; 11.5% in assay [3]; 20.9% in assay [4]; 37.1% in assay [5]; 40.1% in assay [6].

With `Cc1c(C)c2c(c(C)c1O)CCC(C)(C(=O)O)O2` (stereo unspecified), the Activity in assay [6] turned out to be 88.2%.

Regarding `O=C(CCCCC1CCSS1)NCCCCCCNC(=O)c1c(O)c2ccccc2n(-c2ccccc2)c1=O` (stereo unspecified), in assay [1], the inhibition stood at 64%. In the assay with Rattus norvegicus, this compound yielded an inhibition in vivo at 10 µmol/kg of 50%. For the same compound, the Activity was determined as 6.2% in assay [2], 10.2% in assay [3], 23.9% in assay [4] and 29.5% in assay [5]. Moreover, the result in assay [6] was inactive.

In the case of `O=C(CCCCC1CCSS1)Nc1ccccc1NC(=O)c1c(O)c2ccccc2n(-c2ccccc2)c1=O` (stereo unspecified), the inhibition in assay [1] was found to be 100%. Besides, in the assay on Rattus norvegicus, the inhibition in vivo at 10 µmol/kg stood at 63%. Moreover, the Activity in assay [2] turned out to be 9.7%; in assay [3], 16.1%; in assay [4], 11%; in assay [5] it was 28.5%. The result in assay [6] was inactive.

As to `Cn1c(=O)c(C(=O)NCCCCCCN)c(O)c2ccccc21`, the inhibition in assay [1] was 92.1%. In the assay on Rattus norvegicus, this compound came in with an inhibition in vivo at 10 µmol/kg of 68.5%. Also, the Activity is 3.1% in assay [2]; 8.3% in assay [3]; 13.7% in assay [4]; 21.9% in assay [5]; 59.3% in assay [6].

On to `Nc1ccccc1NC(=O)c1c(O)c2ccccc2n(-c2ccccc2)c1=O`, for which, in assay [1], the result was inactive. This compound also came in with an inhibition in vivo at 10 µmol/kg in the assay on Rattus norvegicus of 48.5%. Further, the Activity came to 9.4% in assay [2]; 16.3% in assay [3]; 21.3% in assay [4]; 34.7% in assay [5]; 98% in assay [6].

For `NCCNC(=O)c1c(O)c2ccccc2n(-c2ccccc2)c1=O`, in assay [1], the inhibition was 82.3%. In addition, in the assay with Rattus norvegicus, the inhibition in vivo at 10 µmol/kg came to 68.1%. The Activity in assay [2] came to 7.2%; in assay [3] it was 10%; in assay [4], 1.4%; in assay [5] it was 7.9%; in assay [6], 78.6%.

`COC(=O)c1c(O)c2ccccc2n(-c2ccccc2)c1=O`: the inhibition in assay [1] is 100%. This compound also came in with an inhibition in vivo at 10 µmol/kg in the assay with Rattus norvegicus of 37.1%. Also, the Activity was determined as 9.1% in assay [2]; 9.1% in assay [3]; 16.8% in assay [4]; 19.3% in assay [5]; 95% in assay [6].

As to `Cn1c(=O)c(C(=O)NCCNC(=O)CCCCC2CCSS2)c(O)c2ccccc21` (stereo unspecified), the inhibition in assay [1] was determined as 66.5%. Also, the inhibition in vivo at 10 µmol/kg in the assay on Rattus norvegicus is 48.2%. The Activity turned out to be 10.9% in assay [2]; 3.4% in assay [3]; 28.8% in assay [4]; 40.1% in assay [5]; 67.9% in assay [6].

The values above are taken from ChEMBL document CHEMBL1139869, “Design and synthesis of novel quinolinone-3-aminoamides and their alpha-lipoic acid adducts as antioxidant and anti-inflammatory agents” (2007).
